Laboratory results from article PMC4373334 (Journal of Cellular and Molecular Medicine, 2010).
Values belong to the compound of their own block, whether it stands above or below them.

How the values were obtained:
[1] = tested on: Zucker obese (fa/fa) rats; assay: Zucker obese rat: renal morphology and morphometry; type: in vivo; settings: for mean glomerular diameter / glomerular and interstitial changes (glomerulosclerosis, tubulointerstitial damage) versus ZK: 30 weeks; for mean glomerular diameter: ZK 1.098 ± 0.05; for glomerular and interstitial changes (glomerulosclerosis, tubulointerstitial damage) versus ZK: light microscopy
[2] = tested on: Zucker obese (fa/fa) rats; assay: Zucker obese rat: renal function; type: in vivo; settings: for restraint of proteinuria/albuminuria/creatininuria: 24 hr urinary excretion, end of treatment; for change in creatinine clearance (GFR) versus ZK / change in plasma creatinine concentration versus ZK / restraint of the increase in urinary albumin-to-creatinine ratio: end of 24-week treatment
[3] = tested on: Zucker obese (fa/fa) rats; assay: Zucker obese rat, 24-week treatment: plasma parameters; type: in vivo; settings: for change in plasma cholesterol versus ZK / change in plasma triglycerides versus ZK: after 24 weeks, 30 mg/kg/day; for insulin resistance (HOMA-IR) versus ZK / reduction of hyperinsulinaemia (plasma insulin) versus ZK / effect on plasma glucose levels: end of 24-week treatment; for effect on plasma glucose levels: fasting
Method in brief: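 Male Zucker fa/fa rats (lean littermates as reference), 12 per group, received test compound in drinking water at 30 mg/kg/24 h from week 6 to week 30. Plasma spun 15 min at 4°C and stored at –80°C. Cholesterol, triglycerides, glucose and insulin measured by enzymatic-colorimetric kits. HOMA-IR calculated from fasting glucose and insulin.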

[4] = Stability; type: in vitro ADME, human; settings: for stability to enzymatic hydrolysis in human serum: 37°C, followed over 24 hrs
Method in brief: (§1)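 Matrices were human serum (healthy donors, 25–30 yr), human liver S9000 fraction or rat kidney S9000 fraction (0.25 g/ml), pre-warmed 10 min at 37°C. Test compound added from a 1 mM solution in 10 mM PBS, pH 7.4; PBS-only controls run alongside. Sampled at 0–120 min, with 24 h added for serum. Internal standard added, then perchloric acid deproteinization (15 min, 4°C), centrifugation and LC-MS/MS.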

[5] = tested on: Zucker obese (fa/fa) rats; assay: Zucker obese rat: kidney protein carbonyl content; type: in vivo; settings: for Kidney PCOs: end of the experiment; for reduction of kidney PCOs versus ZK: kidney homogenates
Method in brief: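 Kidneys taken at week 30 from Zucker fa/fa rats (six per group) given test compound in drinking water at 30 mg/kg/24 h. Homogenate 25% w/v in 0.15 M KCl, pH 7.4, with protease inhibitors, centrifuged at 12,000 ×g for 10 min. Total protein carbonyls read at 366 nm (ε 22,000/M/cm), expressed as nmoles/mg protein.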

[6] = tested on: Zucker obese (fa/fa) rats; assay: Zucker obese rat: tail tendon collagen solubility and Ehrlich adducts; type: in vivo; settings: for reduction of Ehrlich positive material versus ZK: not significant; for Collagen solubility: acetic acid; for Collagen solubility / Ehrlich adducts: end of the experiment
Method in brief: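 Tail tendons from treated Zucker fa/fa rats (drinking water, 30 mg/kg/24 h, weeks 6–30) cleaned and washed in ice-cold 75 mM phosphate buffer, pH 7.00, then lyophilized. Solubility determined on 10 mg samples; hydroxyproline measured after acid hydrolysis, collagen taken as 14% hydroxyproline. Ehrlich adducts and fluorescence (ex 365/em 416 nm) measured on 50 mg pepsin-digested collagen, blank-corrected, per mg collagen.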

[7] = ACR quenching ability in homogeneous solution; settings: 60 min; for percentage amount of ACR quenched: ACR 50 μM, quencher 500 μM (1:10); for ACR disappeared: ACR 200 μM, 1:10 molar excess
[8] = Stability in human liver S 9.000 fraction; type: in vitro ADME; settings: within 15 min, then unchanged until 120 min
Method in brief: as §1

[9] = tested on: Zucker obese (fa/fa) rats; assay: Zucker obese rat: systolic blood pressure by tail-cuff plethysmography; type: in vivo; settings: end of the experiment (30 weeks)
Method in brief: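 Zucker fa/fa rats dosed in drinking water (30 mg/kg/24 h, weeks 6–30). Systolic pressure taken monthly by tail-cuff plethysmography in conscious, unanaesthetized rats pre-warmed 30 min at 37°C and restrained in a plastic chamber. Heart rate taken from the arterial pulse wave.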

[10] = tested on: Zucker obese (fa/fa) rats; assay: Zucker obese rat, 24-week treatment: body weight and food intake; type: in vivo; settings: 30 weeks of age, 30 mg/kg/day for 24 weeks
Method in brief: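 Male Zucker fa/fa rats bought at 5 weeks, with lean Fa/Fa littermates as reference. Housed singly at 22 ± 1°C on a 12 h light/dark cycle, standard chow, 1 week acclimation. Randomized to three groups of 12. Test compound given in drinking water, concentration adjusted weekly to 30 mg/kg/24 h, from week 6 to week 30.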

[11] = tested on: Zucker obese (fa/fa) rats; assay: Zucker obese rat: urinary oxidative/carbonyl stress indices; type: in vivo; settings: end of the experiment; for AGEs: urine fluorescence; for CAR-HNE level / 8-epi-PGF2α level: urine; for CAR-HNE level: LC-ESI-MS/MS
Method in brief: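 24 h urine from treated Zucker fa/fa rats (drinking water, 30 mg/kg/24 h, weeks 6–30). 8-epi-PGF2α and TXB2 measured by enzyme immunoassay. Low-molecular-weight AGEs read by fluorescence (ex 370/em 440 nm), expressed per mg urinary creatinine. CAR-HNE Michael adduct quantified by LC-ESI-MS/MS.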

[12] = Zucker obese rat: carnosine levels in plasma, urine and renal tissue; type: in vivo; settings: for Carnosine level, Urine: no compound given during 24 hr in metabolic cage
[13] = Stability in rat kidney S 9000 fraction; type: in vitro ADME
Method in brief: as §1

[14] = Pharmacokinetic profile in the rat after oral administration; type: in vivo, Sprague-Dawley rats; settings: for Cmax: pre-dose concentration subtracted
Method in brief: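 Single oral dose of 100 mg/kg given to three male Sprague-Dawley rats per test compound. Plasma sampled pre-dose and at 0.25, 0.5, 1, 2, 4, 6 and 24 h, stored at –80°C, and assayed by LC-MS/MS. Pre-dose (endogenous) level subtracted. Non-compartmental analysis: Cmax and tmax read from raw data; AUC0–tlast by linear trapezoidal rule.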

[15] = HNE quenching ability in homogeneous solution; settings: HNE 200 μM; for HNE quenched: 1:10 molar excess, 24 hrs of incubation; for residual amount of HNE: quencher 2 mM (1:10), phosphate buffer pH 7.4, 37°C, 60 min
[16] = tested on: Zucker obese (fa/fa) rats; assay: Zucker obese rat: kidney cholesterol and triglycerides content; type: in vivo; settings: end of 24-week treatment, S 9.000 kidney fraction
Method in brief: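 Zucker fa/fa rats dosed via drinking water at 30 mg/kg/24 h from week 6 to week 30; six rats per group used for tissue. Kidney frozen in liquid nitrogen. Total cholesterol and triglycerides measured with commercial kits in S9000 kidney fraction (0.25 g/ml), expressed as μg/mg protein.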

[17] = Stability in rat serum; type: in vitro ADME
[18] = human beings receiving 450 mg, 15 min up to 300 min; cited from earlier work
[19] = cited from earlier work
[20] = male, Sprague-Dawley, rat, plasma, po, 100 mg/kg

- decrease in human serum ([4]; after 24 hrs of incubation): 6%
- hydrolysis in human liver [8]: ~30%
- increase in kidney CAR content compared to ZK ([12]; end of the experiment): 14.4 fold
- increase of plasma carnosine concentration ([12]; end of the experiment): > 10 fold
- Carnosine level, Plasma ([12]; end of the experiment, 30 mg/kg/day for 24 weeks): 5.37 ± 3.04 nmol/mL
- Carnosine level, Urine ([12]; end of the experiment): 10,069 ± 1844 ^* ^*/°°° nmol/day
- remaining in rat kidney ([13]; 120 min of incubation): 91%
- half-life ([14]; oral 100 mg/kg, rat plasma): 3.36 h
- systemic exposure up to infinite time AUC(0–∞) ([14]; oral 100 mg/kg, rat plasma): 318.62 ± 24.75 µM·h
- time until plasma concentration returned to baseline ([14]; oral 100 mg/kg, rat plasma): 24 h
- Cmax ([14]; oral 100 mg/kg, rat plasma): 52.86 ± 2.86 µM
- tmax ([14]; oral 100 mg/kg, rat plasma, 100 mg/kg): 2 h
SMILES: NCCC(=O)N[C@H](Cc1c[nH]cn1)C(=O)O [D-CAR, β-alanyl-D-histidine]
- mean glomerular diameter [1]: 1.042 ± 0.005
- GBM thickness ([1]; electron microscopy, four animals per group): 3.75 ± 0.8 nm
- glomerular and interstitial changes (glomerulosclerosis, tubulointerstitial damage) versus ZK [1]: not significantly modified
- restraint of proteinuria/albuminuria/creatininuria [2]: approximately 50%
- change in creatinine clearance (GFR) versus ZK [2]: +25.1%
- change in plasma creatinine concentration versus ZK [2]: –36%
- restraint of the increase in urinary albumin-to-creatinine ratio [2]: 65–70%
- change in plasma cholesterol versus ZK [3]: –45%
- change in plasma triglycerides versus ZK [3]: –43%
- insulin resistance (HOMA-IR) versus ZK [3]: significantly improved
- reduction of hyperinsulinaemia (plasma insulin) versus ZK [3]: 33.03%
- effect on plasma glucose levels [3]: did not significantly affect
- stability to enzymatic hydrolysis in human serum [4]: remained unchanged until 6 hrs incubation
- Kidney PCOs [5]: 6.61 ± 1.52 ^* nmol/mg prot
- reduction of kidney PCOs versus ZK [5]: 42.61%
- reduction of Ehrlich positive material versus ZK [6]: ~21.7%
- Collagen solubility ([6]; tail tendon collagen): 71.4 ± 3.14 ^* ^* %
- Ehrlich adducts ([6]; tail tendon collagen): 0.747 ± 0.384 µmol/mg
- percentage amount of ACR quenched [7]: 65.0 ± 3.3%
- ACR disappeared [7]: ~100%
- SBP [9]: 137 ± 4 mmHg
- reduction of SBP versus ZK [9]: 15.7%
- body weight difference versus LN [10]: +40%
- body weight difference versus ZK [10]: –9%
- effect on urinary TXB2 excretion rates [11]: did not affect
- increase in urinary CAR-HNE levels compared to ZK [11]: 2.2 fold
- AGEs [11]: 324.4 ± 21.8 ^* ^* FU/mg creatinine/day
- CAR-HNE level [11]: 0.982 ± 0.33 nmol/day
- 8-epi-PGF2α level [11]: 42.1 ± 3.9 ng/day
- Carnosine level, Kidney ([12]; end of the experiment): 127.7 ± 17.00 ^* ^*/°°° nmol/g wet tissue
- HNE quenched [15]: ~100%
- residual amount of HNE [15]: 46.9 ± 2.3%
- total cholesterol content in kidney [16]: 6.668 ± 0.5087 μg/mg protein
- triglycerides content in kidney [16]: 10.66 ± 0.3616 μg/mg protein

- time to disappearance in human serum ([4]; in vitro studies in the authors' laboratories): ≤ 5 min
- hydrolysis in human liver [8]: ~30%
- concentration at 24 weeks ([12]; Zucker obese, rat, plasma, oral, 30 mg/kg/day): 0.473 ± 0.13 µM
- Carnosine level, Kidney ([12]; end of the experiment): 14.67 ± 2.09 nmol/g wet tissue
- increase in kidney CAR content compared to ZK ([12]; end of the experiment): 1.6 fold
- Carnosine level, Urine ([12]; end of the experiment): 32.62 ± 1.25 nmol/day
- hydrolysis in rat kidney ([13]; during the sample processing time): about 93%
- half-life [14, 20]: 0.24 ± 0.02 h
- tmax [14, 20]: 1 h
- systemic exposure up to infinite time AUC(0–∞) ([14]; oral 100 mg/kg, rat plasma): 118.45 ± 9.24 µM·h
- time until plasma concentration returned to baseline ([14]; oral 100 mg/kg, rat plasma): 2 h
- Cmax ([14]; oral 100 mg/kg, rat plasma): 147.7 ± 6.50 µM
SMILES: NCCC(=O)N[C@@H](Cc1cnc[nH]1)C(=O)O [L-CAR, β-alanyl-L-histidine]
- mean glomerular diameter [1]: 1.023 ± 0.02
- glomerular and interstitial changes (glomerulosclerosis, tubulointerstitial damage) versus ZK [1]: not significantly modified
- restraint of proteinuria/albuminuria/creatininuria [2]: approximately 50%
- change in creatinine clearance (GFR) versus ZK [2]: +28.3%
- change in plasma creatinine concentration versus ZK [2]: –31.7%
- restraint of the increase in urinary albumin-to-creatinine ratio [2]: 65–70%
- change in plasma cholesterol versus ZK [3]: –40%
- change in plasma triglycerides versus ZK [3]: –35%
- insulin resistance (HOMA-IR) versus ZK [3]: significantly improved
- reduction of hyperinsulinaemia (plasma insulin) versus ZK [3]: 28.08%
- effect on plasma glucose levels [3]: did not significantly affect
- stability to enzymatic hydrolysis in human serum [4]: rapidly disappeared in human serum at the first time-point (60 min.)
- Kidney PCOs [5]: 8.83 ± 1.91 nmol/mg prot
- reduction of kidney PCOs versus ZK [5]: 23.4%
- reduction of Ehrlich positive material versus ZK [6]: ~9.1%
- increase of collagen solubility compared to ZK ([6]; tail tendon collagen): 66.4%
- Collagen solubility ([6]; tail tendon collagen): 65.4 ± 2.58 ^* %
- Ehrlich adducts ([6]; tail tendon collagen): 0.868 ± 0.39 µmol/mg
- stability in rat serum [17]: no significant reduction within at least 6 hrs
- percentage amount of ACR quenched [7]: 63.8 ± 3.5%
- ACR disappeared [7]: ~100%
- SBP [9]: 145 ± 3 mmHg
- reduction of SBP versus ZK [9]: 11.5%
- body weight difference versus LN [10]: +35.8%
- body weight difference versus ZK [10]: –12%
- effect on urinary TXB2 excretion rates [11]: did not affect
- increase in urinary CAR-HNE levels compared to ZK [11]: 1.7 fold
- AGEs [11]: 337.2 ± 28.7 ^* FU/mg creatinine/day
- CAR-HNE level [11]: 0.749 ± 0.37 nmol/day
- 8-epi-PGF2α level [11]: 37.6 ± 4.3 ng/day
- CAR in serum after oral supplementation [18]: No CAR was detected in serum specimens
- HNE quenched [15]: ~100%
- residual amount of HNE [15]: 46.2 ± 2.73%
- time to hydrolysis in human serum [19]: ≤ 5 min
- total cholesterol content in kidney [16]: 6.31 ± 0.5115 μg/mg protein
- triglycerides content in kidney [16]: 12.01 ± 0.9528 μg/mg protein
